We go through nine compounds from ChEMBL document CHEMBL1932987, “Straightforward palladium-mediated synthesis and biological evaluation of benzo[j]phenanthridine-7,12-diones as anti-tuberculosis agents” (Eur J Med Chem, 2012).

pIC50: −log10 of the molar value. Converted amounts (≈) assume the structure as drawn. The source made the active and inactive calls. The rule behind the calls is not given here.

Data set [1] deals with Mycobacterium tuberculosis. Kind of data set: Antimycobacterial activity against Mycobacterium tuberculosis H37Rv expressing pSMT1 after 1 to 7 days by luminescent assay. The class given is functional. The gist of the method:
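Luminescent M.tb. H37Rv carrying pSMT1 (luxAB, hsp60 promoter) in 7H9 + 10% FCS. Bacteria filtered, recovered 1 h at 37 °C, 5% CO2, added at 50,000 RLU/ml. Serial dilutions from 1 mM DMSO stocks, triplicate wells. Luminometry after 1, 3 and 7 days; MIC50 = 50% growth reduction.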

A short description of data set [2]: Cytotoxicity against human HepG2/C3A cells after 24 hrs by neutral red uptake assay. The class given is cell-based. The gist of the method: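 C3A hepatocytes in DMEM + 10% FCS, 40,000 per well, recovered at 37 °C, 5% CO2. Exposed 24 h to final 10, 3, 1, 0.3, 0.1 µM from 1 mM DMSO stocks. Neutral red added for 3 h, extracted with ethanol/acetic acid, OD read at 530 nm with 620 nm reference. IC50 = 50% neutral red uptake.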

Data set [3] can be described thus: Selectivity index, ratio of IC50 for human HepG2/C3A cells to MIC50 for Mycobacterium tuberculosis H37Rv. It counts as functional. The gist of the method: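 Selectivity index is the IC50 from the C3A neutral red uptake assay divided by the MIC50 against luminescent M.tb. H37Rv.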
Data set [4] deals with Salmonella typhimurium. The data set is described as follows: Genotoxicity in Salmonella Typhimurium expressing episomal lux operon assessed as concentration required to cause toxicity in presence of S9 fraction. The class given is organism-based. The following applies: salmonella enterica subsp. enterica serovar typhimurium. The gist of the method:
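VITOTOX with genetically engineered Salmonella typhimurium strains, with or without S9 from aroclor-treated rat liver. Genotoxicity reported by a luxCDABE reporter under the RecN promoter. Tested at 10, 1 and 0.1 µM; lowest concentration showing cytotoxicity recorded.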

The subject of data set [5] is Mycobacterium tuberculosis. The data set is described as follows: Antimycobacterial activity against Mycobacterium tuberculosis H37Rv expressing pSMT1 after 1 to 7 days by BACTEC 460-TB assay. The class given is functional. The gist of the method: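 Radiometric BACTEC 460-TB culture of M.tb. H37Rv in 7H9-based medium. Pre-culture grown to GI 300, then inoculated into a fresh vial with serial compound dilutions made at 40x final concentration from 1 mM DMSO stocks. GI (14C-palmitate to 14CO2) read daily against untreated inocula diluted 100-fold at inoculation. MIC99 taken as 99% inhibition. Each measurement done at least twice.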

Data set [6] deals with Mycobacterium tuberculosis. The data set is described as follows: Antimycobacterial activity against Mycobacterium tuberculosis H37Rv infected in mouse J774 cells assessed as reduction of parasite growth at 0.3 uM after 7 days by luminescence assay. The class given is functional, organism-based. The gist of the method:
(§1)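 Murine J774 macrophages, 100,000 per well, recovered overnight, then infected with luminescent M.tb. H37Rv (10^4 CFU, MOI 0.1) in DMEM with penicillin and Fungizone. Cells treated with compound at final 10, 3, 1, 0.3, 0.1 µM. Monolayers lysed after 1, 3 or 7 days; intracellular bacteria read by luminometry of lysate. Triplicate cultures, mean RLU.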

In data set [7] the test system is Mycobacterium tuberculosis. The data set is described as follows: Antimycobacterial activity against Mycobacterium tuberculosis H37Rv infected in mouse J774 cells assessed as reduction of parasite growth at 1 uM after 7 days by luminescence assay. The class given is functional. The arrangement: scale not given: the % may be the effect or the level left. The gist of the method:
as §1

A short description of data set [8]: Cytotoxicity against mouse J774 cells assessed as viability at 1 uM after 7 days by neutral red uptake assay. The class given is cell-based. The following applies: read-out: Activity. The gist of the method:
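Uninfected J774 macrophages exposed to compound in parallel with the infection assay; viability read by neutral red uptake over the same exposure period.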

The test system of data set [9] is Mycobacterium tuberculosis. Kind of data set: Antimycobacterial activity against Mycobacterium tuberculosis H37Rv infected in mouse J774 cells assessed as reduction of parasite growth at 1 uM after 3 days by luminescence assay. The class given is functional. The arrangement: scale not given: the % may be the effect or the level left. The gist of the method: as §1

The subject of data set [10] is Mycobacterium tuberculosis. Kind of data set: Antimycobacterial activity against Mycobacterium tuberculosis H37Rv infected in mouse J774 cells assessed as reduction of parasite growth at 1 uM after 1 day by luminescence assay. Also on record: scale not given: the % may be the effect or the level left. It counts as functional. The gist of the method:
as §1

Data set [11] is described as follows: Induction of DNA fragmentation in human HepG2/C3A cells at 3 uM after 24 hrs by alkaline comet assay (reference value: 3.69%). The class given is toxicity, cell-based. The gist of the method:
(§2)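 Alkaline comet assay on C3A cells, 100,000 per well, pre-incubated 24 h with compound at 3, 1, 0.3 or 0.1 µM. Cells embedded in agarose on slides, lysed 1 h, electrophoresed 20 min at 300 mA, neutralized, stained with gel red. % tail DNA measured by fluorescence microscopy; compared with negative control by Mann-Whitney U test.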

The nature of data set [12]: Induction of DNA fragmentation in human HepG2/C3A cells at 0.3 uM after 24 hrs by alkaline comet assay (reference value: 3.69%). It counts as toxicity, cell-based. The gist of the method: as §2
Data set [13] is described as follows: Induction of DNA fragmentation in human HepG2/C3A cells at 1 uM after 24 hrs by alkaline comet assay (reference value: 3.69%). It counts as toxicity, cell-based. The gist of the method:
as §2

The nature of data set [14]: Induction of DNA fragmentation in human HepG2/C3A cells at 0.1 uM after 24 hrs by alkaline comet assay (reference value: 3.69%). The class given is toxicity, cell-based. The gist of the method:
as §2

For the compound `O=C1c2ccccc2C(=O)c2c1cnc1ccc(F)cc21`, the MIC50 in [1] was found to be 0.74 µM (≈ 0.205 µg/mL). In addition, in [2], the pIC50 was 5.96. Moreover, in data set [3], the “Selectivity Index” value came to 1.46. Also, in data set [4], the Activity amounted to 1 µM. Besides, the MIC99 in data set [5] turned out to be 1.38 µM (≈ 0.383 µg/mL).
On the same counts, the results for `COc1cccc2c3c(cnc12)C(=O)c1ccccc1C3=O` are 1.66 µM (≈ 0.48 µg/mL), 5.62, 1.45, 10 µM and 2.74 µM (≈ 0.793 µg/mL).
Regarding `Cc1ccc2ncc3c(c2c1)C(=O)c1ccccc1C3=O`, the MIC50 in data set [1] was determined as 0.88 µM (≈ 0.24 µg/mL). Moreover, in data set [2], the pIC50 was 5.83. Moreover, the “Selectivity Index” value in [3] is 1.69. In [4], the Activity is 10 µM. The compound also displayed an MIC99 in [5] of 1.53 µM (≈ 0.418 µg/mL).
As to `COc1ccc2ncc3c(c2c1)C(=O)c1ccccc1C3=O`, the MIC50 in data set [1] turned out to be 0.43 µM (≈ 0.124 µg/mL). This compound also gave a negative logarithm of the IC50 (pIC50) in data set [2] of 6.02. Also, the “Selectivity Index” value in data set [3] turned out to be 2.22. The Activity in data set [4] came out at 10 µM.
Turning to `NNC(=O)c1ccncc1` [ISONIAZID], in data set [1], the MIC50 stood at 0.54 µM (≈ 0.0741 µg/mL).
Consider `O=C1c2ccccc2C(=O)c2c1cnc1ccc(Cl)cc21`, for which the MIC50 in [1] was 1.03 µM (≈ 0.303 µg/mL). For the same compound, the pIC50 in data set [2] is 5.81. The “Selectivity Index” value in [3] turned out to be 1.5. Moreover, the Activity in data set [4] amounted to 1 µM. In data set [5], this compound showed an MIC99 of 1.35 µM (≈ 0.397 µg/mL).
In [1], `Cc1cccc2c3c(cnc12)C(=O)c1ccccc1C3=O` yielded an MIC50 of 3.68 µM (≈ 1.01 µg/mL). The pIC50 in data set [2] was 5.40. In data set [3], the “Selectivity Index” value amounted to 1.08. Further, the Activity in data set [4] came to 10 µM. In addition, in data set [5], the MIC99 amounted to 4.3 µM (≈ 1.18 µg/mL).
As for `Cc1ccc2c3c(cnc2c1)C(=O)c1ccccc1C3=O`, the MIC50 in data set [1] stood at 0.21 µM (≈ 0.0574 µg/mL). In addition, the pIC50 in data set [2] was 5.49. For the same compound, the “Selectivity Index” value in data set [3] is 15.29. The result in data set [6] was inactive. Also, the Activity worked out at 83.5% in [7]; 74.2% in data set [9]; 10 µM in data set [4]; 47.6% in [10]; 3.31% in [11]; 2.52% in [12]. Also, the Activity in data set [13] was found to be 2.15%; in [14], 3.47%. Further, the viability at 168 h, 1 µM in data set [8] was determined as 92.9%. Also, the MIC99 in [5] is 0.64 µM (≈ 0.175 µg/mL).
In the case of `O=C1c2ccccc2C(=O)c2c1cnc1ccccc21`, the MIC50 in data set [1] was 1.2 µM (≈ 0.311 µg/mL). Besides, in [2], the pIC50 is 5.82. Besides, the “Selectivity Index” value in data set [3] was 1.26. Besides, the Activity in [4] is 1 µM. The compound also came in with an MIC99 in [5] of 1.9 µM (≈ 0.493 µg/mL).

A word on the MIC50: it is an inhibitory concentration at the 50% level, which refers to growth in some studies and to a panel of isolates in others. Usually pIC50 stands for the negative decadic logarithm of the IC50, by convention in mol/L. By MIC99 is commonly meant an inhibitory concentration at the 99% level, which refers to growth in some studies and to a panel of isolates in others.
